Results published in ChEMBL document CHEMBL1123171, “Synthesis of delta 3-1-methylene-1-carbacephems” (1986).
In brackets after ≈: the same amount, converted by molar mass.

Key:
Staphylococcus aureus = experiment: Compound was tested in vitro for the antibacterial activity against Staphylococcus aureus (ATCC 6538P); format: functional
In short: (§1)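 Agar dilution MIC in diagnostic sensitivity test agar; inoculum 10^5–10^6 cfu/spot applied with a multipoint inoculator. Test compounds were racemic, so reported values are corrected: only one-half of the observed MIC is taken.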

[1] = system: Sarcina lutea (ATCC 9341); experiment: In vitro antibacterial activity against Sarcina lutea (ATCC 9341)
Bacillus subtilis = experiment: In vitro antibacterial activity against B. subtilis( NCTC 8236); format: functional; in short: as §1
Escherichia coli = experiment: In vitro antibacterial activity against Escherichia coli (ESS); format: functional; in short: as §1

MIC (Staphylococcus aureus)	MIC [1]	MIC (Bacillus subtilis)	MIC (Escherichia coli)	Structure (SMILES)
4 µg/mL (≈ 11.2 µM)	2 µg/mL (≈ 5.61 µM)	1.5 µg/mL (≈ 4.21 µM)	1.5 µg/mL (≈ 4.21 µM)	C=C1C2[C@H](NC(=O)COc3ccccc3)C(=O)N2C(C(=O)O)=CC1(C)C (some centres not stated)
8 µg/mL (≈ 22.5 µM)	0.12 µg/mL (≈ 0.338 µM)	1.5 µg/mL (≈ 4.22 µM)	5 µg/mL (≈ 14.1 µM)	C=C1C2[C@H](NC(=O)C(N)c3ccccc3)C(=O)N2C(C(=O)O)=CC1(C)C (some centres not stated)
0.3 µg/mL (≈ 0.864 µM)	0.03 µg/mL (≈ 0.0864 µM)	1 µg/mL (≈ 2.88 µM)	1 µg/mL (≈ 2.88 µM)	CC1=C(C(=O)O)N2C(=O)[C@@H](NC(=O)[C@H](N)c3ccccc3)[C@H]2SC1 [CEPHALEXIN ANHYDROUS]
